Results taken from ChEMBL document CHEMBL3774372, “Design, physico-chemical properties and biological evaluation of some new N-[(phenoxy)alkyl]- and N-{2-[2-(phenoxy)ethoxy]ethyl}aminoalkanols as anticonvulsant agents” (Bioorg Med Chem, 2016).
Calls of active or inactive are those of the source.

Legend:
[1] = test system: Mus musculus; experiment: Neurotoxicity in mouse at 100 mg/kg, ip after 4 hrs by rotarod test; format: toxicity, organism-based; conditions: in vivo
Summary of the method: (§1)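 Mice were dosed ip with compound suspended in 0.5% methylcellulose. Rotarod: a 1 in. knurled rod turning at 6 rpm. Neurotoxicity was scored as failure to stay on the rod for at least 1 min in each of three trials. Results are given as the number of animals affected out of the number tested.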

[2] = test system: Mus musculus; experiment: Anticonvulsant activity in mouse assessed as protection against maximal electric shock-induced seizures at 100 mg/kg, ip measured after 4 hrs; format: functional, organism-based
Summary of the method: (§2)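 Mice dosed ip with suspension in 0.5% methylcellulose; maximal electroshock applied at the listed time after dosing. Protection = abolition of hindlimb tonic extension component of seizure; reported as animals protected/animals tested.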

[3] = test system: Mus musculus; experiment: Neurotoxicity in mouse at 30 mg/kg, ip after 0.5 hrs by rotarod test; format: toxicity, organism-based; conditions: in vivo; summary of the method: as §1
[4] = test system: Mus musculus; experiment: Anticonvulsant activity in mouse assessed as protection against subcutaneous pentylenetetrazol-induced seizures at 100 mg/kg, ip measured after 4 hrs; format: functional, organism-based
Summary of the method: (§3)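 Mice dosed ip as 0.5% methylcellulose suspension; pentylenetetrazole 85 mg/kg in 0.9% NaCl injected subcutaneously into posterior midline, animals watched at least 30 min. Protection = no threshold seizure (single clonic spasm episode lasting ≥5 s); scored protected/tested.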

[5] = test system: Mus musculus; experiment: Anticonvulsant activity in mouse assessed as protection against subcutaneous pentylenetetrazol-induced seizures at 100 mg/kg, ip measured after 0.5 hrs; format: functional, organism-based; summary of the method: as §3
[6] = test system: Mus musculus; experiment: Anticonvulsant activity in mouse assessed as protection against subcutaneous pentylenetetrazol-induced seizures at 30 mg/kg, ip measured after 0.5 hrs; format: functional, organism-based; summary of the method: as §3
[7] = test system: Mus musculus; experiment: Anticonvulsant activity in mouse assessed as protection against maximal electric shock-induced seizures at 3 mg/kg, ip measured after 0.5 hrs; format: functional, organism-based; summary of the method: as §2
[8] = test system: Mus musculus; experiment: Anticonvulsant activity in mouse assessed as protection against maximal electric shock-induced seizures at 10 mg/kg, ip measured after 0.5 hrs; format: functional, organism-based; summary of the method: as §2
[9] = test system: Mus musculus; experiment: Neurotoxicity in mouse at 30 mg/kg, ip after 4 hrs by rotarod test; format: toxicity, organism-based; conditions: in vivo; summary of the method: as §1
[10] = test system: Mus musculus; experiment: Anticonvulsant activity in mouse assessed as protection against maximal electric shock-induced seizures at 30 mg/kg, ip measured after 4 hrs; format: functional, organism-based; summary of the method: as §2
[11] = test system: Mus musculus; experiment: Anticonvulsant activity in mouse assessed as protection against maximal electric shock-induced seizures at 100 mg/kg, ip measured after 0.5 hrs; format: functional, organism-based; summary of the method: as §2
[12] = test system: Mus musculus; experiment: Anticonvulsant activity in mouse assessed as protection against subcutaneous pentylenetetrazol-induced seizures at 30 mg/kg, ip measured after 4 hrs; format: functional, organism-based; summary of the method: as §3
[13] = test system: Mus musculus; experiment: Neurotoxicity in mouse at 100 mg/kg, ip after 0.5 hrs by rotarod test; format: toxicity, organism-based; conditions: in vivo; summary of the method: as §1
[14] = test system: Mus musculus; experiment: Neurotoxicity in mouse at 300 mg/kg, ip after 0.5 hrs by rotarod test; format: toxicity, organism-based; conditions: in vivo; summary of the method: as §1
[15] = test system: Mus musculus; experiment: Anticonvulsant activity in mouse assessed as protection against maximal electric shock-induced seizures at 30 mg/kg, ip measured after 0.5 hrs; format: functional, organism-based; summary of the method: as §2
[16] = test system: Mus musculus; experiment: Neurotoxicity in mouse at 300 mg/kg, ip after 4 hrs by rotarod test; format: toxicity, organism-based; conditions: in vivo; summary of the method: as §1
[17] = test system: Mus musculus; experiment: Anticonvulsant activity in mouse assessed as protection against maximal electric shock-induced seizures at 300 mg/kg, ip measured after 0.5 hrs; format: functional, organism-based; summary of the method: as §2
[18] = test system: Mus musculus; experiment: Anticonvulsant activity in mouse assessed as protection against subcutaneous pentylenetetrazol-induced seizures at 300 mg/kg, ip measured after 4 hrs; format: functional, organism-based; summary of the method: as §3
[19] = test system: Mus musculus; experiment: Anticonvulsant activity in mouse assessed as protection against maximal electric shock-induced seizures at 300 mg/kg, ip measured after 4 hrs; format: functional, organism-based; summary of the method: as §2
[20] = test system: Mus musculus; experiment: Anticonvulsant activity in mouse assessed as protection against subcutaneous pentylenetetrazol-induced seizures at 300 mg/kg, ip measured after 0.5 hrs; format: functional, organism-based; summary of the method: as §3
[21] = test system: Rattus norvegicus; experiment: Neurotoxicity in rat at 30 mg/kg, po after 0.5 hrs by rotarod test; format: toxicity, organism-based; conditions: in vivo
[22] = test system: Rattus norvegicus; experiment: Neurotoxicity in rat at 30 mg/kg, po after 4 hrs by rotarod test; format: toxicity, organism-based; conditions: in vivo
[23] = test system: Rattus norvegicus; experiment: Neurotoxicity in rat at 30 mg/kg, po after […] by rotarod test; format: toxicity, organism-based; conditions: in vivo
[24] = test system: Rattus norvegicus; experiment: Neurotoxicity in rat at 30 mg/kg, po after 2 hrs by rotarod test; format: toxicity, organism-based; conditions: in vivo
[25] = test system: Rattus norvegicus; experiment: Anticonvulsant activity in rat assessed as protection against maximal electric shock-induced seizures at 30 mg/kg, po measured after […]; format: functional, organism-based
[26] = test system: Rattus norvegicus; experiment: Neurotoxicity in rat at 30 mg/kg, po after 1 hr by rotarod test; format: toxicity, organism-based; conditions: in vivo
[27] = test system: Rattus norvegicus; experiment: Anticonvulsant activity in rat assessed as protection against maximal electric shock-induced seizures at 30 mg/kg, po measured after 1 hr; format: functional, organism-based
Summary of the method: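 Rats dosed ip or orally as 0.5% methylcellulose suspension; maximal electroshock at listed time. Protection = abolition of hindlimb tonic extension; 4 rats per group, scored protected/tested.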

[28] = test system: Mus musculus; experiment: Neurotoxicity in mouse at 100 mg/kg, ip after 2 hrs by rotarod test; format: toxicity, organism-based; conditions: in vivo; summary of the method: as §1

Row | Structure (SMILES) | Activity [1] | Activity [2] | Activity [3] | Activity [4] | Activity [5] | Activity [6] | Activity [9] | Activity [10] | Activity [11] | Activity [12] | Activity [13] | Activity [14] | Activity [15] | Activity [16] | Activity [17] | Activity [18] | Activity [19] | Activity [20] | further results
1 | Cc1cc(C)c(OCCN[C@H](C)CO)c(C)c1 | Non-toxic | inactive | Non-toxic | inactive | inactive | inactive | Non-toxic | inactive | Active | inactive | Toxic | Toxic | Active |  |  |  |  |  | Activity [7]: inactive; Activity [8]: inactive
2 | Cc1cccc(OCCNCC(O)c2ccccc2)c1C (centres undefined) |  | inactive | Non-toxic | inactive | inactive |  | Non-toxic | inactive | inactive | inactive |  |  | inactive | Non-toxic | inactive | inactive | inactive | inactive | 
3 | Cc1cc(C)c(OCCNCC(O)c2ccccc2)c(C)c1 (centres undefined) | Non-toxic | inactive | Non-toxic |  | inactive | inactive | Non-toxic | inactive | Active |  | Non-toxic |  | inactive | Non-toxic | Active |  | Active | inactive | Activity [21]: Non-toxic; Activity [22]: Non-toxic; Activity [23]: Non-toxic; Activity [24]: Non-toxic; Activity [25]: inactive; Activity [26]: Non-toxic; Activity [27]: inactive
4 | CCC(CO)NCCOCCOc1c(C)cccc1C (centres undefined) |  | inactive | Non-toxic |  | inactive | inactive | Non-toxic | inactive | Active | inactive | Toxic | Toxic | inactive |  |  | inactive |  |  | 
5 | Cc1cccc(OCCN2CCC(O)CC2)c1C | Non-toxic |  |  |  |  |  |  |  |  |  |  |  |  |  |  |  |  |  | Activity [28]: Non-toxic
